Consider one molecule from ChEMBL document CHEMBL1125259, “Lipophilic glycosyl phosphotriester derivatives of AZT: synthesis, NMR transmembrane transport study, and antiviral activity” (1991).

Assay type in all cases: functional
The target of experiment [1] is Human immunodeficiency virus type 1 reverse transcriptase (Human immunodeficiency virus 1) (UniProt Q72547). Kind of experiment: Compound ability to inhibit the production of HIV reverse transcriptase (RT) in culture supernatant of CEM-CL13 on at 7 days at a concentration 5 uM. Summed up: (§1)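 CEM-C113 cells in RPMI 1640 with 5% heat-inactivated FCS and polybrene (2 µg/mL) were plated at 1×10^5 cells/mL with compound in PBS, in triplicate, and infected with HIV-1 LAV-Bru. From day 7, every 3–4 days, fresh medium with or without drug was added and 50 µL supernatant was taken for RT microassay. The RT microassay used poly(rA)-oligo(dT) and (methyl-³H)dTTP for 1 h at 37 °C, with TCA precipitation, read as cpm/50 µL.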

The target is the same in experiment [2]. Kind of experiment: Compounds were evaluated for anti-RT activity at 7 days of culture. The method in brief: (§2)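 HIV-1 (12 500 CCID50) was preincubated with compound at 25 µM final for 60 min at 37 °C, pelleted by ultracentrifugation and resuspended. RT was measured at once with poly(rA)-oligo(dT) and ³H-dTTP (1 h, 37 °C, cpm). Treated virus was then put on CEM-C113 cells for 60 min and replaced with compound-free medium. Supernatant RT was read at days 7 and 9.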

In experiment [3] the test system is CCRF-CEM. The experiment in a line: Concentration required to reduce the viability of uninfected cells (CEM-CL13) by 50% on day 11. The conditions noted are these: Homo sapiens, 264 h, read-out: CD50 (the source's name). Summed up: (§3)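 CEM-C113 cells (1×10^5 cells/mL) were infected with HIV-1 LAV-Bru or mock-infected, with compound dilutions in triplicate, for at least 7 days. Medium with or without drug was renewed every 3–4 days for longer runs. MTT absorbance was read at 540 nm. CD50 = 50% reduction of mock-infected absorbance; ED50 = dose giving 50% protection from CPE. Values are averages of at least two experiments.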

In experiment [4] the target is Human immunodeficiency virus type 1 reverse transcriptase (Human immunodeficiency virus 1) (UniProt Q72547). Kind of experiment: Compound ability to inhibit the production of HIV reverse transcriptase (RT) in preinfected PBL (peripheral blood lymphocytes) at 10 days at a concentration 5 uM. The method in brief:
(§4)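 PBL were infected with HIV-1 for 1 h at 37 °C, washed twice, and resuspended in complete medium with 10% interleukin-2 and anti-human α-interferon (1000 units/mL). Cells were plated at 1×10^6 cells/well with or without compound. At each time point, 50 µL supernatant was taken for RT assay ([³H]dTTP incorporation, cpm).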

Experiment [5] has the same target. The experiment in a line: Compound ability to inhibit the production of HIV reverse transcriptase (RT) in preinfected PBL (peripheral blood lymphocytes) at 10 days at a concentration 1 uM. Summed up: as §4
Experiment [6] has the same target. The experiment in a line: Percent inhibition evaluated for anti-RT activity at 9 days of culture. On the set-up: concentration or dose not given beside the values. The following applies: concentration not given here. The method in brief:
as §2

For experiment [7] the target is unchanged. The experiment in a line: Compound ability to inhibit the production of HIV reverse transcriptase (RT) in culture supernatant of CEM-CL13 on at 15 days at a concentration 5 uM. The method in brief:
as §1

Experiment [8] has the same target. Kind of experiment: Compounds were evaluated for anti-RT activity by MTT dose and %protection was reported at 9 days of culture. Summed up: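 HIV-1 was preincubated with compound at 25 µM for 60 min at 37 °C, pelleted, and added to CEM-C113 cells (1×10^5 cells/mL) for 60 min at 37 °C. Medium was then replaced without compound. At days 7 and 9, viability was read by MTT assay on 100 µL of cell suspension.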

Experiment [9] has the same target. The experiment in a line: Percent inhibition measured as the production of HIV reverse transcriptase (RT) in culture supernatant of monocytic U937 on at 14 days at a concentration 0.2 uM. Summed up: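 U937 cells in RPMI 1640 with 5% heat-inactivated FCS, penicillin, streptomycin and polybrene (2 μg/mL), 37 °C, 5% CO2. Infected with HIV-1 LAV-Bru; compounds diluted in PBS. 50 μL supernatant aliquots were assayed for RT: 1 h, 37 °C, pH 7.8, Mg2+, poly(rA)-oligo(dT), [3H]dTTP, TCA-pyrophosphate stop, filter counting. % inhibition = 100 − 100 × (treated cpm / virus-control cpm).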

For experiment [10] the target is unchanged. The experiment in a line: Percent inhibition measured as the production of HIV reverse transcriptase (RT) in culture supernatant of monocytic U937 on at 11 days at a concentration 0.2 uM. The method in brief:
(§5)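 HIV-1-infected monocytic U937 cultures were kept up to 14 days with compound. Supernatant RT activity was measured as for CEM-C113, as [³H] cpm/50 µL. % inhibition = 100 − 100 × (cpm of treated samples / cpm of control virus).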

The target is the same in experiment [11]. Kind of experiment: Compound ability to inhibit the production of HIV reverse transcriptase (RT) in culture supernatant of monocytic U937 on at 14 days at a concentration 0.2 uM. Summed up: as §5
Experiment [12] has the same target. The experiment in a line: Compound ability to inhibit the production of HIV reverse transcriptase (RT) in culture supernatant of CEM-CL13 on at 7 days at a concentration 1 uM. Summed up: as §1
The target is the same in experiment [13]. The experiment in a line: Compound ability to inhibit the production of HIV reverse transcriptase (RT) in culture supernatant of monocytic U937 on at 14 days at a concentration 5 uM. Summed up: as §5
Experiment [14] has the same target. The experiment in a line: Compound ability to inhibit the production of HIV reverse transcriptase (RT) in culture supernatant of CEM-CL13 on at 15 days at a concentration 0.2 uM. The method in brief:
as §1

Experiment [15] shares this target. The experiment in a line: Compound ability to inhibit the production of HIV reverse transcriptase (RT) in culture supernatant of monocytic U937 on at 11 days at a concentration 0.2 uM. Summed up:
as §5

The target is the same in experiment [16]. Kind of experiment: Compound ability to inhibit the production of HIV reverse transcriptase (RT) in culture supernatant of monocytic U937 on at 11 days at a concentration 5 uM. Summed up:
as §5

For experiment [17] the target is unchanged. The experiment in a line: Compound ability to inhibit the production of HIV reverse transcriptase (RT) in culture supernatant of CEM-CL13 on at 26 days at a concentration 0.2 uM. The method in brief:
as §1

For experiment [18] the target is unchanged. The experiment in a line: Compound ability to inhibit the production of HIV reverse transcriptase (RT) in preinfected PBL (peripheral blood lymphocytes) at 7 days at a concentration 1 uM. The method in brief: as §4
The target is the same in experiment [19]. Kind of experiment: Compound ability to inhibit the production of HIV reverse transcriptase (RT) in culture supernatant of monocytic U937 on at 7 days at a concentration 0.2 uM. Summed up: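 HIV-1 LAV-Bru-infected U937 cultures run in complete RPMI 1640 (5% FCS, polybrene 2 µg/mL) at 37 °C with compound in triplicate. Culture supernatant (50 µL) sampled from day 7 for RT microassay: poly(rA)-oligo(dT), (methyl-3H)dTTP, Mg2+, pH 7.8, 1 h at 37 °C, TCA precipitation onto filters. Read as cpm/50 µL; % inhibition = 100 − 100 × treated/virus-control cpm.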

Experiment [20] relates to CCRF-CEM. The experiment in a line: Concentration required to reduce the viability of uninfected cells (CEM-CL13) by 50% on day 22. The following applies: Homo sapiens, 528 h, read-out: CD50 (the source's name). Summed up: as §3
In experiment [21] the target is Human immunodeficiency virus type 1 reverse transcriptase (Human immunodeficiency virus 1) (UniProt Q72547). Kind of experiment: Compound ability to inhibit the production of HIV reverse transcriptase (RT) in preinfected PBL (peripheral blood lymphocytes) at 21 days at a concentration 1 uM. Summed up:
as §4

Experiment [22] shares this target. Kind of experiment: Compound ability to inhibit the production of HIV reverse transcriptase (RT) in culture supernatant of CEM-CL13 on at 22 days at a concentration 5 uM. Summed up: as §1

As a reminder, the inhibition is how much of the control response was suppressed. Take `Cc1cn([C@H]2C[C@H](N=[N+]=[N-])[C@@H](CO)O2)c(=O)[nH]c1=O` [ZIDOVUDINE]: the Activity (c.p.m. 50ul-1) was found to be 900 in experiment [1]; 5000 in experiment [2]; 984 in experiment [4]; 757 in experiment [5]; 500 in experiment [7]; 60000 in experiment [11]. The Activity (c.p.m. 50ul-1) worked out at 100 in [12]; 33000 in [13]; 1100 in experiment [14]; 152000 in [15]; 118000 in [16]; 28000 in [17]. In addition, the Activity (c.p.m. 50ul-1) in experiment [18] came out at 972; in experiment [19], 23000; in [21] it was 44400; in experiment [22], 500. Besides, the figures for the CC50 with CCRF-CEM [3] and in the experiment on CCRF-CEM [20] were 23 µM and 22 µM, respectively. Besides, the figures for the inhibition in experiment [6], in experiment [9] and in experiment [10] were 76%, 0% and 0%, respectively. Moreover, in [8], the Protection was found to be 76%.
